# Assays:
# [1] = AUC (0 to 24 hrs) in 17 […] old infants/toddlers measured on day 1 post dose; format: ADME, organism-based; parameters: time < 24 hr; settings: human, plasma
# [2] = AUC (0 to 24 hrs) in 17 […] old infants/toddlers measured on day 4 post dose; format: ADME, organism-based; parameters: time < 24 hr; settings: human, plasma
# [3] = Cmax in plasma of in 17 […] old infants/toddlers measured on day 1 post dose; format: ADME, organism-based; settings: human
# [4] = Cmax in plasma of in 17 years old infants/toddlers measured on day 4 post dose; format: ADME, organism-based; settings: human
# Homo sapiens [5] = organism: Homo sapiens; assay: Clearance in 17 […] old infants/toddlers measured on day 1 post dose; format: ADME, organism-based; settings: in vivo
# [6] = AUC (0 to 24 hrs) in 20 […] old infants/toddlers measured on day 1 post dose; format: ADME, organism-based; parameters: time < 24 hr; settings: human, plasma
# [7] = AUC (0 to 24 hrs) in 20 […] old infants/toddlers measured on day 4 post dose; format: ADME, organism-based; parameters: time < 24 hr; settings: human, plasma
# [8] = Cmax in plasma of in […] infants/toddlers measured on day 1 post dose; format: ADME, organism-based; settings: human
# [9] = Cmax in plasma of in 20 […] old infants/toddlers measured on day 4 post dose; format: ADME, organism-based; settings: human
# Summary of the method: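 Infants/toddlers (10 to 24 months) with fever and neutropenia received caspofungin 50 mg/m2 once daily as a 1-h infusion. C1 is the observed plasma concentration at the end of the first (day 1) or fourth (day 4) infusion, sampled from 20 min before to 30 min after the end of infusion. Caspofungin was measured by HPLC with fluorescence detection.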
# [10] = AUC (0 to 24 hrs) in 3-24 months old infants/toddlers at 50 mg/m'2, iv dosed once daily measured on day 1 post dose; format: ADME, organism-based; parameters: time < 24 hr, route intravenous; settings: human, plasma
# [11] = Cmax in plasma of 3-24 months old infants/toddlers at 50 mg/m'2, iv dosed once daily measured on day 1 post dose; format: ADME, organism-based; parameters: route intravenous; settings: human
# Homo sapiens [12] = assay: Clearance in 3-24 months old infants/toddlers at 50 mg/m'2, iv dosed once daily measured on day 1 post dose; format: ADME, organism-based; settings: in vivo
# [13] = AUC (0 to 24 hrs) in 3-24 months old infants/toddlers at 50 mg/m'2, iv dosed once daily measured on day 4 post dose; format: ADME, organism-based; parameters: time < 24 hr, route intravenous; settings: human, plasma
# [14] = Cmax in plasma of 3-24 months old infants/toddlers at 50 mg/m'2, iv dosed once daily measured on day 4 post dose; format: ADME, organism-based; parameters: route intravenous; settings: human
# [15] = AUC (0 to 24 hrs) in adult human at 50 mg, iv dosed once daily measured on day 1 post dose; format: ADME, organism-based; parameters: time < 24 hr, dose 50 mg, route intravenous; settings: plasma
# [16] = Cmax in plasma of adult human at 50 mg, iv dosed once daily measured on day 1 post dose; format: ADME, organism-based; parameters: dose 50 mg, route intravenous
# Homo sapiens [17] = assay: Clearance in adult human at 50 mg, iv dosed once daily measured on day 1 post dose; format: ADME, organism-based; settings: in vivo
# [18] = AUC (0 to 24 hrs) in adult human at 50 mg, iv dosed once daily measured on day 3 to 14 post dose; format: ADME, organism-based; parameters: dose 50 mg, time < 24 hr, route intravenous; settings: plasma
# [19] = Cmax in plasma of adult human at 50 mg, iv dosed once daily measured on day 3 to 14 post dose; format: ADME, organism-based; parameters: dose 50 mg, route intravenous
# [20] = AUC (0 to 24 hrs) in adult human at 70 mg, iv dosed once daily measured on day 1 post dose; format: ADME, organism-based; parameters: dose 70 mg, time < 24 hr, route intravenous; settings: plasma
# [21] = Cmax in plasma of adult human at 70 mg, iv dosed once daily measured on day 1 post dose; format: ADME, organism-based; parameters: dose 70 mg, route intravenous
# Homo sapiens [22] = assay: Clearance in adult human at 70 mg, iv dosed once daily measured on day 1 post dose; format: ADME, organism-based; settings: in vivo
# [23] = AUC (0 to 24 hrs) in adult human at 70 mg, iv dosed once daily measured on day 3 to 14 post dose; format: ADME, organism-based; parameters: dose 70 mg, time < 24 hr, route intravenous; settings: plasma
# [24] = Cmax in plasma of adult human at 70 mg, iv dosed once daily measured on day 3 to 14 post dose; format: ADME, organism-based; parameters: dose 70 mg, route intravenous
# [25] = AUC (0 to 24 hrs) in 2-11 years old children at 50 mg/m'2, iv dosed once daily measured on day 1 post dose; format: ADME, organism-based; parameters: time < 24 hr, route intravenous; settings: human, plasma
# [26] = Cmax in plasma of 2-11 years old children at 50 mg/m'2, iv dosed once daily measured on day 1 post dose; format: ADME, organism-based; parameters: route intravenous; settings: human
# Homo sapiens [27] = assay: Cmin in plasma of 2-11 years old children at 50 mg/m'2, iv dosed once daily measured on day 1 post dose; format: ADME, organism-based; settings: in vivo
# Homo sapiens [28] = assay: Clearance in 2-11 years old children at 50 mg/m'2, iv dosed once daily measured on day 1 post dose; format: ADME, organism-based; settings: in vivo
# [29] = AUC (0 to 24 hrs) in 2-11 years old children at 50 mg/m'2, iv dosed once daily measured on day 4 post dose; format: ADME, organism-based; parameters: time < 24 hr, route intravenous; settings: human, plasma
# [30] = Cmax in plasma of 2-11 years old children at 50 mg/m'2, iv dosed once daily measured on day 4 post dose; format: ADME, organism-based; parameters: route intravenous; settings: human
# [31] = AUC (0 to 24 hrs) in 12-17 years old adolescents at 50 mg/m'2, iv dosed once daily measured on day 1 post dose; format: ADME, organism-based; parameters: time < 24 hr, route intravenous; settings: human, plasma
# [32] = Cmax in plasma of 12-17 years old adolescents at 50 mg/m'2, iv dosed once daily measured on day 1 post dose; format: ADME, organism-based; parameters: route intravenous; settings: human
# Homo sapiens [33] = assay: Clearance in 12-17 years old adolescents at 50 mg/m'2, iv dosed once daily measured on day 1 post dose; format: ADME, organism-based; settings: in vivo
# [34] = AUC (0 to 24 hrs) in 12-17 years old adolescents at 50 mg/m'2, iv dosed once daily measured on day 4 post dose; format: ADME, organism-based; parameters: time < 24 hr, route intravenous; settings: human, plasma
# [35] = Cmax in plasma of 12-17 years old adolescents at 50 mg/m'2, iv dosed once daily measured on day 4 post dose; format: ADME, organism-based; parameters: route intravenous; settings: human
# [36] = AUC (0 to 24 hrs) in 12 […] old infants/toddlers measured on day 1 post dose; format: ADME, organism-based; parameters: time < 24 hr; settings: human, plasma
# [37] = AUC (0 to 24 hrs) in 12 […] old infants/toddlers measured on day 4 post dose; format: ADME, organism-based; parameters: time < 24 hr; settings: human, plasma
# [38] = Cmax in plasma of in 12 […] old infants/toddlers measured on day 1 post dose; format: ADME, organism-based; settings: human
# [39] = (§1) Cmax in plasma of in 12 […] old infants/toddlers measured on day 4 post dose; format: ADME, organism-based; settings: human, plasma
# Homo sapiens [40] = organism: Homo sapiens; assay: as §1; format: ADME, organism-based; settings: in vivo
# Homo sapiens [41] = organism: Homo sapiens; assay: Clearance in 12 […] old infants/toddlers measured on day 1 post dose; format: ADME, organism-based; settings: in vivo
# [42] = AUC (0 to 24 hrs) in 10 […] old infants/toddlers measured on day 1 post dose; format: ADME, organism-based; parameters: time < 24 hr; settings: human, plasma
# [43] = AUC (0 to 24 hrs) in 10 […] old infants/toddlers measured on day 4 post dose; format: ADME, organism-based; parameters: time < 24 hr; settings: human, plasma
# [44] = Cmax in plasma of in 10 […] old infants/toddlers measured on day 1 post dose; format: ADME, organism-based; settings: human
# [45] = Cmax in plasma of in 10 years old infants/toddlers measured on day 4 post dose; format: ADME, organism-based; settings: human
# Homo sapiens [46] = organism: Homo sapiens; assay: Clearance in 10 […] old infants/toddlers measured on day 1 post dose; format: ADME, organism-based; settings: in vivo
# [47] = AUC (0 to 24 hrs) in 13 […] old infants/toddlers measured on day 4 post dose; format: ADME, organism-based; parameters: time < 24 hr; settings: human, plasma
# [48] = Cmax in plasma of in 13 […] old infants/toddlers measured on day 1 post dose; format: ADME, organism-based; settings: human
# Homo sapiens [49] = organism: Homo sapiens; assay: Clearance in infants/toddlers measured on day 1 post dose; settings: in vivo
# [50] = Cmax in plasma in infants/toddlers measured on day 1 post dose; settings: human
# [51] = Cmax in plasma in infants/toddlers measured on day 4 post dose; settings: human
# [52] = AUC (0 to 24 hrs) in infants/toddlers measured on day 1 post dose; settings: human, plasma
# [53] = AUC (0 to 24 hrs) in infants/toddlers measured on day 4 post dose; settings: human, plasma
# Homo sapiens [54] = organism: Homo sapiens; assay: Clearance in 3 to 24 months old infants/toddlers measured on day 1 post dose; settings: in vivo
# [55] = Cmax in plasma of in 3 to 24 months old infants/toddlers measured on day 4 post dose; settings: human
compound,measurement,setting,value
CC[C@H](C)C[C@H](C)CCCCCCCCC(=O)N[C@H]1C[C@@H](O)[C@@H](NCCN)NC(=O)[C@@H]2[C@@H](O)CCN2C(=O)[C@H]([C@H](O)CCN)NC(=O)[C@H]([C@H](O)[C@@H](O)c2ccc(O)cc2)NC(=O)[C@@H]2C[C@@H](O)CN2C(=O)[C@H]([C@@H](C)O)NC1=O [CASPOFUNGIN],AUC(0-t) at 24 h,[1],102 µg·h/mL
same,AUC at 24 h,[2],135 µg·h/mL
same,Cmax,[3],13900 ng/mL
same,Cmax,[4],16400 ng/mL
same,CL,Homo sapiens [5],4.94 ml/min/m2
same,AUC(0-t) at 24 h,[6],97.4 µg·h/mL
same,AUC at 24 h,[7],122 µg·h/mL
same,Cmax,[8],13000 ng/mL
same,Cmax,[9],12100 ng/mL
same,AUC(0-t) at 24 h,[10],120 µg·h/mL
same,Cmax,[11],17500 ng/mL
same,CL,Homo sapiens [12],6.05 ml/min/m2
same,AUC at 24 h,[13],130 µg·h/mL
same,Cmax,[14],17200 ng/mL
same,AUC(0-t) at 24 h,[15],70.6 µg·h/mL
same,Cmax,[16],7670 ng/mL
same,CL,Homo sapiens [17],6.07 ml/min/m2
same,AUC at 24 h,[18],103 µg·h/mL
same,Cmax,[19],9390 ng/mL
same,AUC(0-t) at 24 h,[20],97.1 µg·h/mL
same,Cmax,[21],10000 ng/mL
same,CL,Homo sapiens [22],5.2 ml/min/m2
same,AUC at 24 h,[23],154 µg·h/mL
same,Cmax,[24],13300 ng/mL
same,AUC(0-t) at 24 h,[25],96.4 µg·h/mL
same,Cmax,[26],14000 ng/mL
same,Cmin,Homo sapiens [27],1090 ng/mL
same,CL,Homo sapiens [28],7.78 ml/min/m2
same,AUC at 24 h,[29],115 µg·h/mL
same,Cmax,[30],15600 ng/mL
same,AUC(0-t) at 24 h,[31],77.6 µg·h/mL
same,Cmax,[32],8950 ng/mL
same,CL,Homo sapiens [33],6.3 ml/min/m2
same,AUC at 24 h,[34],117 µg·h/mL
same,Cmax,[35],12900 ng/mL
same,AUC(0-t) at 24 h,[36],109 µg·h/mL
same,AUC at 24 h,[37],122 µg·h/mL
same,Cmax,[38],17500 ng/mL
same,Cmax,[39],15900 ng/mL
same,Cmax,Homo sapiens [40],17960 ng/mL
same,CL,Homo sapiens [41],6.44 ml/min/m2
same,AUC(0-t) at 24 h,[42],160 µg·h/mL
same,AUC at 24 h,[43],114 µg·h/mL
same,Cmax,[44],14500 ng/mL
same,Cmax,[45],15200 ng/mL
same,CL,Homo sapiens [46],4.37 ml/min/m2
same,AUC at 24 h,[47],121 µg·h/mL
same,Cmax,[48],15800 ng/mL
same,CL,Homo sapiens [49],6.82 ml/min/m2
same,Cmax,[50],21500 ng/mL
same,Cmax,[51],21300 ng/mL
same,AUC(0-t) at 24 h,[52],120 µg·h/mL
same,AUC at 24 h,[53],171 µg·h/mL
same,CL,Homo sapiens [54],5.98 ml/min/m2
same,Cmax,[55],16900 ng/mL

# Reference: ChEMBL document CHEMBL1687725, “Pharmacokinetics and safety of caspofungin in older infants and toddlers” (Antimicrob Agents Chemother, 2009)
